# Compound activity (PubChem)
# KCNQ1 pot: potentiates or activates the human KCNQ1 potassium channel; B-score at 10 µM; CHO-K1 KCNQ1, thallium flux FluxOR fluorescence; active compounds read high; hit rate 0.35% among 310,000; P51787; AID 2648;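 active = fluorescence ratio B-score, a plate-corrected score, at least three library SD, with initial intensity B-score within 5 SD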
#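 assay system = KCNQ1-transfected CHO-K1 cells | medium = assay buffer with matched DMSO | probe or stimulus = depolarizing K+/Tl+ stimulus, K2SO4 and Tl2SO4 each 12.5 mM in 5x stock | dosing = single dose | incubation = dye 90 min, compound 20 min, room temperature | detection = kinetic FluxOR fluorescence, 10 s baseline plus 110 s post-stimulus | evaluation = ratio B score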
# KCNK3 block: human KCNK3 channel inhibition, primary screen. hit rate 0.84% among 340,000. B-score at 10 µM. CHO-KCNK3 thallium flux, FluxOR fluorescence; active compounds read low;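 active = B-score under library mean minus 4 SD, starting fluorescence ratio at most library mean plus 5 SD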;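 note: more negative B-score means stronger inhibition of thallium flux through KCNK3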
# KCNQ1 block: inhibitors of human KCNQ1 potassium channel; P51787; B-score at 10 µM; CHO-K1 KCNQ1, FluxOR thallium flux fluorescence; active compounds read high; hit rate 1.3% among 310,000;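 active = compounds whose thallium flux B-score, printed positive for inhibition, exceeds three library SD while starting fluorescence stays within three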;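 note: channel opened by potassium depolarization with thallium stimulus after 20 min compound exposure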
# hERG protect: shields human hERG channel from block by proarrhythmic agents; hit rate 0.51% among 310,000; Q12809; activation (rescue from dofetilide block), less the hit threshold, % at 10 µM; CHO-hERG, FluxOR thallium flux, dofetilide IC70 present;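 active = activation above the mean of controls blocked by dofetilide plus 5 SD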;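 note: thallium influx through hERG after potassium depolarization seen as dye fluorescence rise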
# KCNK9 inh: human KCNK9 channel inhibition. hit rate 1.2% among 310,000. AID 488922. HEK293 KCNK9, FluxOR thallium flux fluorescence; active compounds read low. B-score at 10 µM;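 active = ratio B-score over 3 SD below the library mean, with starting fluorescence within 5 SD of its mean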;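 note: negative B-score means less thallium flux so channel inhibition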
# Target sequence (Q9NPC2 whole entry, looked up): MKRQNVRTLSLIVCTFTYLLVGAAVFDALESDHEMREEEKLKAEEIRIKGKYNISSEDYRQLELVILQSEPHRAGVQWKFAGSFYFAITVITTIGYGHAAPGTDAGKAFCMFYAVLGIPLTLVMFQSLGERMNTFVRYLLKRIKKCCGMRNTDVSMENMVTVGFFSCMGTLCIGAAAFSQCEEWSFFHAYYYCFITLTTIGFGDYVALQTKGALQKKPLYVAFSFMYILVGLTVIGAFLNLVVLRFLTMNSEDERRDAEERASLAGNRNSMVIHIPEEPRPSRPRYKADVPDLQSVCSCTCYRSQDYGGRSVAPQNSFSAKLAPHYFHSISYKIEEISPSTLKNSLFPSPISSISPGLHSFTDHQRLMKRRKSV
# Kir21 block: Kir2.1 (mouse) channel inhibition. B-score at 10 µM. P35561. hit rate 0.85% among 310,000. HEK293-Kir2.1, FluxOR thallium flux fluorescence; active compounds read low. AID 1672;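 active = fluorescence ratio B-score at or below minus 3 SD of library scores, with starting-brightness B-score within 2 SD, cut at about -4.2 in these data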;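 note: channel flux triggered by added potassium and thallium sulfate stimulus; B-score of peak minus minimum fluorescence over baseline after thallium stimulus; more negative B-score means stronger Kir2.1 block with less thallium influx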
# KCNK9 inh conf: confirmation of human KCNK9 potassium channel inhibitors; shares compounds with KCNK9 inh; HEK293 KCNK9 cells, FluxOR thallium flux fluorescence; inhibition, % at 10 µM; hit rate 43% among 4,900; AID 492992;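 active = thallium signal inhibited by more than 5 SD of the compound-free buffer control wells, on both duplicate plates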;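 note: 0% = assay buffer control wells without compound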
# Kir21 sel: mouse Kir2.1 off-target activity of KCNK9 modulators; Kir2.1 cells, FluxOR thallium flux fluorescence; AID 492993; inhibition, % at 10 µM; hit rate 4% among 4,900; shares compounds with KCNK9 inh;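 active = thallium signal drop more than 5 SD beyond the mean of the no-compound control wells, seen in both duplicate plates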;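 note: signal is fluorescence rise after thallium addition divided by baseline fluorescence; plate controls were assay buffer only for no effect and full block by chlorpromazine control for full effect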
# HEK293 Tl ctr: second counter-screen for KCNK9 modulators: effect in non-induced cells; shares compounds with KCNK9 inh; non-induced KCNK9-HEK293, FluxOR thallium flux; inhibition, % at 10 µM; hit rate 40% among 4,900;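 active = thallium signal drop beyond 5 SD of the untreated control mean, on both duplicate plates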;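 note: plate controls were buffer only IC0 wells for no effect and SID17386958 at its maximal inhibitory level for full effect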
# KCNK3 confirm: human KCNK3 channel inhibition, confirmation assay | shares compounds with KCNK3 block | ratio percent of control, % at 10 µM | CHO-KCNK3 thallium flux, FluxOR fluorescence; 0% buffer, 100% carvedilol maximal block | hit rate 99% among 2,400 | AID 651638;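 active = ratio percent of control, averaged over triplicates, above buffer control mean plus 5 SD, cut at about 64% in these data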;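 note: ratio is the fluorescence rise from min to max over baseline after thallium stimulus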
# KCNK3 uninduced: KCNK3 inhibitor counter-screen hit in non-induced cells; AID 651747; thallium flux ratio (lower = more inhibition) at 10 µM; hit rate 40% among 2,400; shares compounds with KCNK3 block; non-induced KCNK3 parental cells, FluxOR thallium flux; active compounds read low;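 active = thallium flux ratio, averaged over three wells, more than 5 SD below the buffer control mean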;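 note: host cells are CHO cells without KCNK3 induction; ratio is peak minus trough fluorescence over baseline then normalized to buffer controls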
# * = called active by the depositor; i = inactive; . = no result shown; ! = a repeat was not active. Hits are enriched below; roughly 3.7% of the tested compounds scored in any of these assays.
SMILES,KCNQ1 pot,KCNK3 block,KCNQ1 block,hERG protect,KCNK9 inh,Kir21 block,KCNK9 inh conf,Kir21 sel,HEK293 Tl ctr,KCNK3 confirm,KCNK3 uninduced
CC(C)N1CCc2c(sc(NC(=O)c3nc4ccccc4s3)c2C(N)=O)C1,i,i,i,-8,i,-1.1,.,.,.,.,.
COCCn1c(SCCOc2ccccc2)nc2ccccc2c1=O,i,-9*,i,-11,-11*,-2.3,38%*,i,46%*,114*,0.14*
CC(Oc1ccc(Cl)cc1)c1ccnn1S(=O)(=O)c1ccccc1 (stereo not given),i,-9.9*,i,-8,-11*,-2.8,37%*,52%*,60%*,100*,0.14*
O=C(Nc1cccc(-c2nnc(-c3ccco3)o2)c1)C(c1ccccc1)c1ccccc1,i,-13*,10*,-15,-20*,-1.8,72%*,i,30%*,135*,0.11*
c1ccc2c(NCC3CCCO3)nc(N3CCOCC3)nc2c1 (stereo not given),i,i,i,-5,i,-0.7,.,.,.,.,.
CCN(CC)c1ccc(/C=N/N2CCN(Cc3ccccc3)CC2)c(O)c1,i,i,i,-11,i,-0.14,i,i,i,.,.
COC(=O)c1ccccc1SC(CC(=O)c1ccccc1)c1ccc(F)cc1 (stereo not given),i,i,i,-13,-13*,0.71,49%*,i,56%*,114*,i
Cc1c(N=C2N=C(NC(=O)c3cccs3)c3ccccc32)c(=O)n(-c2ccccc2)n1C,i,-9.9*,i,-17,-9.2*,0.88,56%*,i,56%*,141*,0.1*
COc1ccc([C@H]2/C=C\CN(S(=O)(=O)c3cccc4cccnc34)[C@@H](C)C(=O)N2Cc2ccc(F)cc2)cc1,i,i,i,-14,i,0.62,.,.,.,.,.
N#C/C(=C/c1ccc(N2CCCCC2)o1)c1cccc(F)c1,i,-14*,i,-26,-10*,-2.2,78%*,i,72%*,170*,0.079*
CCN1C[C@@H]2[C@@H]3C(=O)N(Cc4ccccc4)C(=O)[C@@H]3[C@](Cc3ccccc3)(C1=O)N2C(=O)c1ccc(Cl)cc1,.,i,.,.,.,.,.,.,.,.,.
Cc1c(C)n(C(=O)CN2CCN(c3ccccc3)CC2)c2ccccc12,i,-10*,i,-10,i,0.9,i,i,i,83*,i
COc1cccc(-c2nc(CS(=O)(=O)CC(=O)NCC(C)c3ccccc3)c(C)o2)c1 (stereo not given),i,i,i,-12,i,-1.6,i,i,i,.,.
S=c1nc(C2COc3ccccc3O2)[nH][nH]1 (stereo not given),i,i,i,-6,i,0.25,i,i,i,.,.
CCCCn1c(-c2csc(CCC)c2)n[nH]c1=S,i,i,i,0,i,1.3,i,i,i,.,.
CCn1c(C(=O)N2CCC(C(=O)NCCCSC3CCCCC3)CC2)cc2sccc21,i,-9.3*,i,-21,i,-0.15,i,i,i,92*,i
CC1CCC(C(C)C)C(OC(=O)COC(=O)c2cccn2C)C1 (stereo not given),i,-8.8*,i,-21,-13*,-1,59%*,i,27%*,108*,i
COc1cccc(C(=O)Nc2cccc(-c3nnc(-c4ccccc4)o3)c2)c1,i,-10*,i,-16,-8.4*,-1.4,46%*,i,30%*,103*,0.15*
O=C(COc1ccc(Br)cc1)c1ccc2c(c1)CCCC2,i,i,i,-4,i,0.65,.,.,.,.,.
COc1ccc(C(=O)c2coc3c2C(=O)C(=O)c2ccccc2-3)cc1,i,-8.9*,i,-14,-21*,-0.39,78%*,i,46%*,108*,0.15*
Cc1ccc2c(CN(C)Cc3cccc(F)c3)cc(=O)oc2c1,i,i,i,-10,i,0.95,.,.,.,.,.
O=C(NC1CCS(=O)(=O)C1)c1ccc(N2CCCCC2)c([N+](=O)[O-])c1 (stereo not given),i,i,i,1,i,1.9,.,.,.,.,.
COc1ccccc1C(c1nnnn1Cc1ccco1)N1CCN(c2cccc(C)c2C)CC1 (stereo not given),i,-11*,i,-8,-14*,-0.94,43%*,i,38%*,130*,0.14*
CCN(c1ccc(OC)cc1)S(=O)(=O)c1ccc(-c2cc(C)no2)s1,i,-12*,i,0,i,-0.86,.,.,.,119*,i
COc1ccc(-c2cc(C)no2)cc1S(=O)(=O)N1CCCN(Cc2ccccc2Cl)C1,i,i,i,-7,-16*,-1.3,32%*,i,32%*,.,.
SMILES,KCNQ1 pot,KCNK3 block,KCNQ1 block,hERG protect,KCNK9 inh,Kir21 block,KCNK9 inh conf,Kir21 sel,HEK293 Tl ctr,KCNK3 confirm,KCNK3 uninduced
O=C(/C=C/Nc1ccccc1Oc1ccccc1)c1ccco1,i,-13*,i,-12,-17*,-2.1,47%*,i,37%*,122*,i
NC(=O)c1ccsc1NC(=O)COC(=O)c1cccnc1Cl,.,i,.,.,.,.,.,.,.,.,.
Cc1cc2oc(=O)cc(CN(C)Cc3ccccc3F)c2cc1Cl,i,-12*,i,-7,i,-4.3*,.,.,.,118*,0.14*
C(=C\c1ccccc1)/CN1CCN(Cc2nc(Cc3ccccc3)no2)CC1,i,i,i,-10,i,-0.13,i,i,i,.,.
C=CCN(c1nc(C)cc(OC)n1)S(=O)(=O)c1ccccc1,i,-9.2*,i,-12,i,-7.9*,.,.,.,107*,i
Fc1ccc(C2CC(c3cccs3)=NN2c2ccccc2)cc1 (stereo not given),i,-8.9*,i,-16,-9.8*,0.35,58%*,i,38%*,104*,0.15*
